ChEMBL document CHEMBL5136969, “A niclosamide-tobramycin hybrid adjuvant potentiates cefiderocol against P. aeruginosa” (2021)
Active and inactive are the calls of the source.

How the values were obtained:
[1] = test system: Escherichia coli; experiment: Potentiation of minocycline-induced antibiotic activity against Escherichia coli ATCC 25922 assessed as MIC fold reduction at 8 ug/ml after 18 hrs by microbroth dilution method; format: functional; settings: dose 8 µg/ml
Outline: (§1)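 Adjuvant held at a fixed 8 μg/mL while the antibiotic was 2-fold serially diluted in Mueller-Hinton broth (MHB), per CLSI microbroth dilution. Overnight cultures were adjusted in saline to 0.5 McFarland, then diluted 1:50 in MHB to about 5 × 10^5 CFU/mL final, and incubated 18 h at 37 °C. MIC was the lowest concentration with no visible turbidity, confirmed at 590 nm. Fold potentiation = MIC alone / MIC with adjuvant.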

[2] = test system: Pseudomonas aeruginosa; experiment: Potentiation of cindamycin-induced antibiotic activity against Pseudomonas aeruginosa PAO1 assessed as MIC fold reduction at 8 ug/ml after 18 hrs by microbroth dilution method; format: functional; settings: dose 8 µg/ml; outline: as §1
[3] = test system: Escherichia coli; experiment: Potentiation of vancomycin-induced antibiotic activity against Escherichia coli ATCC 25922 assessed as MIC fold reduction at 8 ug/ml after 18 hrs by microbroth dilution method; format: functional; settings: dose 8 µg/ml
[4] = test system: Pseudomonas aeruginosa; experiment: Potentiation of vancomycin-induced antibiotic activity against Pseudomonas aeruginosa PAO1 assessed as MIC fold reduction at 8 ug/ml after 18 hrs by microbroth dilution method; format: functional; settings: dose 8 µg/ml
[5] = test system: Staphylococcus aureus; experiment: Antibacterial activity against methicillin-resistant Staphylococcus aureus ATCC 33592 assessed as reduction in bacterial growth after 18 hrs by microbroth dilution method; format: functional
Outline: (§2)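 Broth microdilution per CLSI in Mueller-Hinton broth (MHB). Overnight cultures were adjusted to 0.5 McFarland in saline, diluted 1:50 in MHB, and added at about 5 × 10^5 CFU/mL final to equal volumes of 2-fold serial dilutions of agent. Incubation was 18 h at 37 °C. MIC was the lowest concentration with no visible turbidity, confirmed by absorbance at 590 nm.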

[6] = test system: Acinetobacter baumannii; experiment: Potentiation of doxycycline-induced antibiotic activity against Acinetobacter baumannii ATCC 17978 assessed as MIC fold reduction at 8 ug/ml after 18 hrs by microbroth dilution method; format: functional; settings: dose 8 µg/ml; outline: as §1
[7] = test system: Pseudomonas aeruginosa; experiment: Antibacterial activity against MDR clinical isolate Pseudomonas aeruginosa PA88949 assessed as potentiation of cefiderocol antibacterial activity by measuring FIC index after 18 hrs by microbroth dilution method; format: functional
Outline: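 Checkerboard in MHB (iron-replete, not iron-depleted CAMHB). Cefiderocol was 2-fold serially diluted along one axis and the adjuvant along the other. Inoculum was 0.5 McFarland diluted 1:50, about 5 × 10^5 CFU/mL final. Incubation was 18 h at 37 °C, with turbidity read visually and confirmed at 590 nm. FIC was the MIC in combination over the MIC alone for each agent, and the FIC index was their sum. Cut-offs were ≤0.5 synergy, >0.5–4 additive, >4 antagonism.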

[8] = test system: Acinetobacter baumannii; experiment: Antibacterial activity against Acinetobacter baumannii AB031 assessed as reduction in bacterial growth after 18 hrs by microbroth dilution method; format: functional
Outline: (§3)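 CLSI microbroth dilution in MHB. Overnight cultures were adjusted to 0.5 McFarland in saline, diluted 1:50, and inoculated at about 5 × 10^5 CFU/mL. Agents were 2-fold serially diluted and incubated 18 h at 37 °C. MIC is the lowest concentration without visible turbidity, confirmed by absorbance at 590 nm. Medium with and without cells served as controls.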

[9] = test system: Acinetobacter baumannii; experiment: Potentiation of cefiderocol-induced antibiotic activity against Acinetobacter baumannii ATCC 17978 assessed as MIC fold reduction at 8 ug/ml after 18 hrs by microbroth dilution method; format: functional; settings: dose 8 µg/ml
Outline: (§4)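 Initial screen in MHB using a fixed 8 μg mL−1 of adjuvant combined with each antibiotic under 2-fold dilution. Broth microdilution used about 5 × 10^5 CFU/mL at 37 °C for 18 h, with visible turbidity read and confirmed at 590 nm. Fold-potentiation = antibiotic MIC alone ÷ antibiotic MIC with adjuvant.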

[10] = test system: Pseudomonas aeruginosa; experiment: Antibacterial activity against MDR clinical isolate Pseudomonas aeruginosa PA88949 assessed as reduction in bacterial growth after 18 hrs by microbroth dilution method; format: functional; outline: as §2
[11] = test system: Escherichia coli; experiment: Antibacterial activity against Escherichia coli 94474 assessed as potentiation of cefiderocol antibacterial activity by measuring FIC after 18 hrs by microbroth dilution method; format: functional
Outline: (§5)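 Checkerboard in Mueller-Hinton broth: cefiderocol 2-fold diluted on one axis, adjuvant 2-fold on the other. Overnight cultures were adjusted to 0.5 McFarland in saline, diluted 1:50 in MHB, and inoculated at about 5 × 10^5 CFU/mL. Incubation was 18 h at 37 °C. Turbidity was read visually and confirmed at 590 nm. FIC index = FIC of antibiotic + FIC of adjuvant; ≤0.5 synergy, >4 antagonism.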

[12] = test system: Escherichia coli; experiment: Potentiation of cefotaxime-induced antibiotic activity against Escherichia coli ATCC 25922 assessed as MIC fold reduction at 8 ug/ml after 18 hrs by microbroth dilution method; format: functional; settings: dose 8 µg/ml; outline: as §4
[13] = test system: Pseudomonas aeruginosa; experiment: Potentiation of niclosamide-induced antibiotic activity against Pseudomonas aeruginosa PAO1 assessed as MIC fold reduction at 8 ug/ml after 18 hrs by microbroth dilution method; format: functional; settings: dose 8 µg/ml
[14] = test system: Enterobacter cloacae; experiment: Antibacterial activity against Enterobacter cloacae 121187 assessed as reduction in bacterial growth after 18 hrs in presence of cefiderocol by microbroth dilution method; format: functional; outline: as §5
[15] = test system: Pseudomonas aeruginosa; experiment: Antibacterial activity against MDR clinical isolate Pseudomonas aeruginosa PA259 assessed as reduction in bacterial growth after 18 hrs by microbroth dilution method; format: functional
Outline: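 CLSI broth microdilution. Overnight cultures were adjusted in saline to 0.5 McFarland, diluted 1:50 in Mueller-Hinton broth (MHB), and inoculated at about 5 × 10^5 CFU/mL. Agents were 2-fold serially diluted in MHB, mixed 1:1 with inoculum, and held at 37 °C for 18 h. MIC was the lowest concentration with no visible turbidity, confirmed at 590 nm.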

[16] = test system: Acinetobacter baumannii; experiment: Potentiation of ceftolozane-induced antibiotic activity against Acinetobacter baumannii ATCC 17978 assessed as MIC fold reduction at 8 ug/ml after 18 hrs by microbroth dilution method; format: functional; settings: dose 8 µg/ml; outline: as §1
[17] = test system: Acinetobacter baumannii; experiment: Antibacterial activity against Acinetobacter baumannii LAC-4 assessed as reduction in bacterial growth after 18 hrs by microbroth dilution method; format: functional; outline: as §3
[18] = test system: Acinetobacter baumannii; experiment: Potentiation of ceftazidime-induced antibiotic activity against Acinetobacter baumannii ATCC 17978 assessed as MIC fold reduction at 8 ug/ml after 18 hrs by microbroth dilution method; format: functional; settings: dose 8 µg/ml; outline: as §1
[19] = test system: Escherichia coli; experiment: Potentiation of ceftazidime-induced antibiotic activity against Escherichia coli ATCC 25922 assessed as MIC fold reduction at 8 ug/ml after 18 hrs by microbroth dilution method; format: functional; settings: dose 8 µg/ml; outline: as §1
[20] = test system: Escherichia coli; experiment: Potentiation of cotrimoxazole-induced antibiotic activity against Escherichia coli ATCC 25922 assessed as MIC fold reduction at 8 ug/ml after 18 hrs by microbroth dilution method; format: functional; settings: dose 8 µg/ml; outline: as §1
[21] = test system: Pseudomonas aeruginosa; experiment: Potentiation of moxifloxacin-induced antibiotic activity against Pseudomonas aeruginosa PA260 assessed as MIC fold reduction in ID-CAMHB condition at 8 ug/ml after 18 hrs by microbroth dilution method; format: functional, organism-based; settings: dose 8.0 µg/ml
[22] = test system: Escherichia coli; experiment: Potentiation of doxycycline-induced antibiotic activity against Escherichia coli ATCC 25922 assessed as MIC fold reduction at 8 ug/ml after 18 hrs by microbroth dilution method; format: functional; settings: dose 8 µg/ml; outline: as §1
[23] = test system: Pseudomonas aeruginosa; experiment: Potentiation of pleuromutilin-induced antibiotic activity against Pseudomonas aeruginosa PAO1 assessed as MIC fold reduction at 8 ug/ml after 18 hrs by microbroth dilution method; format: functional; settings: dose 8 µg/ml
[24] = test system: Pseudomonas aeruginosa; experiment: Potentiation of ceftolozane-induced antibiotic activity against MDR clinical isolate Pseudomonas aeruginosa PA260 assessed as MIC fold reduction at 8 ug/ml after 18 hrs by microbroth dilution method; format: functional, organism-based; settings: dose 8.0 µg/ml; outline: as §1

## NC[C@H]1O[C@H](O[C@H]2[C@H](OCCCCc3cn(-c4ccc(NC(=O)c5cc(Cl)ccc5O)cc4)nn3)[C@@H](O[C@H]3O[C@H](CO)[C@@H](O)[C@H](N)[C@H]3O)[C@H](N)C[C@@H]2N)[C@H](N)C[C@@H]1O
[1]
  fold change (FC): 4
[2]
  fold change (FC): 4
[3]
  fold change (FC): 4
[4]
  fold change (FC): 4
[5]
  MIC: > 128 µg/mL
[6]
  fold change (FC): 4
[7]
  FIC: 1
[8]
  MIC: > 128 µg/mL
[9]
  fold change (FC): 4
[10]
  MIC: > 128 µg/mL
[11]
  FIC: 0.25
[12]
  fold change (FC): 4
[13]
  fold change (FC): 4
[14]
  MIC: 0.25 µg/mL
[15]
  MIC: > 128 µg/mL
[16]
  fold change (FC): 4
[17]
  MIC: > 128 µg/mL
[18]
  fold change (FC): 4
[19]
  fold change (FC): 4
[20]
  fold change (FC): 4
[21]
  Activity: Active
[22]
  fold change (FC): 4
[23]
  fold change (FC): 4
[24]
  Activity: Active
